Most compounds without a hit are left out; they make up all but 2.9% or so of the library.
CAL PDZ FP-1 – human CAL PDZ-peptide interaction inhibition | purified CAL PDZ, TMR-peptide fluorescence polarization, 1 h | inhibition, % at 20 µM | Q9HD26 | 0.02% of 330,000 active;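 active = highest replicate inhibition of at least 40%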;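 note: plate controls were DMSO neutral control wells for no effect and unlabeled competitor peptide control wells for full effect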
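Test system: purified CerCALP PDZ construct; Compound dosing: one concentration, 20 µM compound; Also added: TMR-labelled reporter peptide T*-PRC34 bound in PDZ groove; Read-out: inhibition from polarization loss; Controls: unlabelled peptide and DMSO controls; Signal: FP readout, S and P plane fluorescence; Incubation: 1 h at RT.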
ERAP1 HTS inh – ERAP1 (human) enzyme inhibition; Q9NZ08; recombinant ERAP1, Leu-AMC fluorescence, 60 min; inhibition, % at 10.7 µM; 0.15% of 340,000 active; AID 652197;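 active = mean replicate inhibition of at least 30%, or all replicates individually reaching that 30% level; inactive = mean below 30% and not every replicate reaching it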;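 note: 0% = neutral control wells and 100% = L-leucinethiol positive control wells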
S100A4 inh HTS – inhibitors of human S100A4 binding to myosin IIA peptide; P26447; S100A4/TAMRA-MyoIIA peptide fluorescence polarization; inhibition, % at 10.7 µM; 0.14% of 360,000 active; AID 652163;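 active = mean inhibition of at least 70% across replicates, with every replicate also reaching that level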
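Material: S100A4 monomer (human). Medium: Calcium-containing HEPES buffer, pH 7.2. Probe or stimulus: labelled myosin peptide probe, 5 nM. Compound dosing: one concentration per compound. Timing: polarization read 5 min after assay mix addition, stable 5–60 min. Benchmarks: DMSO as neutral control, TFP as positive control.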
DENV2 CPE – DENV2-induced cell death inhibition | 1.7% of 350,000 active | CPE inhibition, % at 9.99 µM | DENV2-infected cells, cytopathic effect rescue, plate reader; in the data active = CPE inhibition above about 20%, passing the limit was not always enough; tested in BHK-21 cells;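 note: 0% = median of neutral control wells and 100% = median of positive control wells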
SIRT5 inh – sirtuin-5 (human) deacylase inhibition | 1.1% of 330,000 active | AID 652115 | Purified SirT5, succinyl-peptide AMC, trypsin-coupled fluorescence | inhibition, % at 15 µM | Q9NXA8; in the data active = inhibition above about 15%
CAL PDZ FP-2 – CAL PDZ (human) peptide binding inhibition; Q9HD26; purified CAL PDZ, TMR-peptide fluorescence polarization, 1 h; inhibition, % at 24.9 µM; 0.92% of 300,000 active;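 active = mean inhibition of at least 30% with at least half of replicates also reaching 30%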;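 note: 0% = DMSO neutral control and 100% = excess unlabeled competitor peptide PRC23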
Numbers without * were called inactive; ? = inconclusive; . = not tested or not shown; + = active, no number.

SMILES	CAL PDZ FP-1	ERAP1 HTS inh	S100A4 inh HTS	DENV2 CPE	SIRT5 inh	CAL PDZ FP-2
c1ccc(-c2ccc(-c3ccccn3)s2)nc1	-1	-2	3	5	-16	41*
COCCNC(=O)C1(C)CCN(C(=O)Cc2ccc(OC)c(OC)c2)C1 (centres undefined)	.	-6	-3	22*	.	.
O=C(NCC[C@@H]1CC[C@H](NS(=O)(=O)c2ccccc2F)[C@H](CO)O1)c1ccc(F)cc1	.	-1	-2	1	3	.
CC(C)C#Cc1ccc([C@H]2[C@@H](CO)N3C(=O)CN(S(=O)(=O)c4ccccc4)C[C@H]23)cc1	.	2	-1	4	9	.
Cc1noc(C)c1NC(=O)Nc1ccc2c(c1)C(=O)N([C@H](C)CO)C[C@@H](C)[C@H](CN(C)C(=O)c1ccccc1)OCCCC[C@H](C)O2	.	0	50	14	-2	.
CS(=O)(=O)N1[C@H](CO)[C@H](c2ccccc2)C12CN(C(=O)c1ccccc1F)C2	.	-5	8	3	-4	.
C[C@@H]1CN([C@@H](C)CO)C(=O)Cc2cc(NC(=O)Nc3ccccc3)ccc2O[C@@H]1CN(C)C(=O)Nc1ccc(F)cc1	.	2	0	40*	-3	.
CCCOC(=O)N[C@@H]1C(=O)N2C(C(=O)OCCC)=C(C)CS[C@H]12	0	3	0	-3	-3	-9
COc1ccc(OCC(=O)Nc2nc3c(s2)CCCC3)cc1	-2	0	4	-1	-3	72*
O=C(C[C@H]1C[C@@H]2c3cc(NC(=O)C4CCOCC4)ccc3O[C@@H]2[C@H](CO)O1)NCc1cccnc1	.	2	8	?	-2	.
CCOC(=O)CSc1nnc(-c2ccc3ncccc3c2)n1C	0	-2	-1	-4	1	+
CC(C)NC(=O)Nc1ccc2c(c1)CC(=O)N([C@H](C)CO)C[C@H](C)[C@H](CN(C)C(=O)Nc1ccc3c(c1)OCO3)O2	.	0	3	4	5	.
CCN(CC(=O)Nc1c(F)cccc1F)C(=O)C1CCN(C(=O)c2ccc(F)cc2)CC1	-2	-5	0	-2	-3	-4
Cc1c(Br)c([N+](=O)[O-])nn1CC(=O)N1CCc2ccccc2C1	-4	-1	-5	9	-1	-14
O=C(Nc1cc(F)ccc1F)N1C[C@H]2[C@@H](c3ccccc31)[C@@H](CO)N2Cc1cccnc1	.	4	-4	14	0	.
C[C@@H]1CCCCO[C@@H](CN(C)C(=O)CCCN(C)C)[C@@H](C)CN([C@H](C)CO)C(=O)c2cc(NC(=O)Nc3ccccc3)ccc2O1	.	1	-4	-3	-6	.
Cc1noc(C)c1S(=O)(=O)N(C)C[C@H]1OCCCC[C@H](C)Oc2ccc(NC(=O)Nc3ccc4c(c3)OCO4)cc2C(=O)N([C@@H](C)CO)C[C@@H]1C	.	.	.	3	.	.
COc1ccc(-c2nnc(SCC(=O)O)n2Cc2ccccc2)cc1	0	4	-4	-6	13	57*
COc1cc(CC(NC(C)=O)C(=O)NC2CCN(C(=O)Nc3ccccc3C)CC2)cc(OC)c1 (centres undefined)	-2	0	6	5	17*	0
O=S(=O)(N[C@@H]1CC[C@@H](CCn2cc(-c3cccnc3)nn2)O[C@H]1CO)c1ccc(Cl)cc1	.	0	-12	7	-5	.
Cc1sc2nc(N3CCOCC3)[nH]c(=O)c2c1-c1ccccc1	0	0	-5	14	31*	5
CCCNC(=O)N(Cc1cccnc1)C[C@H]1N[C@H](CO)[C@@H]1c1ccccc1	.	0	-16	0	2	.
O=[N+]([O-])c1ccccc1OCc1nc(-c2cccs2)no1	0	0	-3	23*	0	-4
COc1ccccc1N1CCN(C2CCCN(C(=O)c3cc(C4CC4)on3)C2)CC1 (centres undefined)	1	-2	1	0	-5	128*
CSc1ccccc1NC(=O)COC(=O)CCC(=O)c1ccc(F)cc1	0	-3	6	7	20*	.
SMILES	CAL PDZ FP-1	ERAP1 HTS inh	S100A4 inh HTS	DENV2 CPE	SIRT5 inh	CAL PDZ FP-2
COC(=O)C1=C(C)N(Cc2ccccc2)C(=NCCCCO)N[C@H]1c1cccc(C(F)(F)F)c1	0	.	-1	-6	.	5
Cc1ccc(Cl)c(NC(=O)COC(=O)C2CCC2)c1Cl	-1	4	-5	-2	7	55*
CN(C)CC(=O)Nc1ccc2c(c1)[C@H]1C[C@H](CC(=O)NC3CCCCC3)O[C@@H](CO)[C@H]1O2	.	-1	-7	86*	4	.
C[C@@H]1CN([C@@H](C)CO)C(=O)c2cc(NC(=O)CCCCCC(=O)Nc3ccccc3N)ccc2O[C@H]1CN(C)S(=O)(=O)c1ccc(Cl)cc1	.	3	-11	2	2	.
CC(=O)c1ccc(Nc2nc3ccccc3nc2NS(=O)(=O)c2cccs2)cc1	-1	0	-2	-3	-13	0
COc1ccc(Nc2nc3ccccc3n3cnnc23)cc1	-3	.	.	.	.	60*
COc1ccc(S(=O)(=O)Nc2ccc3c(c2)C(=O)N([C@@H](C)CO)C[C@@H](C)[C@@H](CN(C)C(=O)Nc2ccc(F)cc2)OCCCC[C@@H](C)O3)cc1	.	-2	-6	-6	18*	.
C/C(=N\NC(=O)c1ccc2c(c1)OCO2)c1ccco1	-1	1	-7	.	0	50*
CN1C(=O)c2cc(NC(=O)c3ccc(F)cc3)ccc2OC[C@@H]2O[C@H](CC(=O)NCC3CCCCC3)CC[C@@H]21	.	-2	-60	-27	6	.
C[C@@H]1CN([C@@H](C)CO)C(=O)c2ccccc2-c2ccccc2CO[C@@H]1CN(C)S(=O)(=O)c1ccc([N+](=O)[O-])cc1	.	-2	67	-8	6	.
CCC(=O)N1[C@@H]2Cn3c(ccc(/C=C/c4ccccc4)c3=O)[C@H]1[C@@H](C(=O)N1CCOCC1)[C@@H]2CO	.	2	-1	3	-163	.
Cc1cccc(N2CC(O)(c3cccs3)[N+]3=C2CCCC3)c1C (centres undefined)	-2	-1	-3	18	3	-3
C[C@@H]1CCCCO[C@@H](CN(C)Cc2ccc(C(F)(F)F)cc2)[C@H](C)CN([C@@H](C)CO)C(=O)c2cc(NS(=O)(=O)c3ccc(F)cc3)ccc2O1	.	-1	-25	-2	19*	.
CCS(=O)(=O)Nc1ccc2c(c1)C(=O)N(C)[C@H]1CC[C@@H](CC(=O)OC)O[C@H]1CO2	.	2	0	13	-6	.
S=C1NC2=C(C(c3ccc(Br)cc3)N1)N1CCC2CC1 (centres undefined)	-1	.	.	.	.	-4
Cc1noc(C)c1NC(=O)N(C)C[C@H]1OCCCC[C@@H](C)Oc2ccc(NS(=O)(=O)c3cn(C)cn3)cc2C(=O)N([C@@H](C)CO)C[C@@H]1C	.	.	.	-6	.	.
Cc1ccc(Cc2c(-c3ccc(F)cc3)nc3ccc(Cl)cn23)cc1	.	-2	-9	7	-5	.
